Test results taken from BindingDB's records for doi:10.1021/jm950541c (Georgia Institute of Technology, 1996).

These compounds were tested against T1, Calpain-2 catalytic subunit (Homo sapiens, UniProt P17655) (assay: Compound was evaluated for the inhibition of Cysteine protease Calpain 2).
T1 sequence (P17655 whole entry): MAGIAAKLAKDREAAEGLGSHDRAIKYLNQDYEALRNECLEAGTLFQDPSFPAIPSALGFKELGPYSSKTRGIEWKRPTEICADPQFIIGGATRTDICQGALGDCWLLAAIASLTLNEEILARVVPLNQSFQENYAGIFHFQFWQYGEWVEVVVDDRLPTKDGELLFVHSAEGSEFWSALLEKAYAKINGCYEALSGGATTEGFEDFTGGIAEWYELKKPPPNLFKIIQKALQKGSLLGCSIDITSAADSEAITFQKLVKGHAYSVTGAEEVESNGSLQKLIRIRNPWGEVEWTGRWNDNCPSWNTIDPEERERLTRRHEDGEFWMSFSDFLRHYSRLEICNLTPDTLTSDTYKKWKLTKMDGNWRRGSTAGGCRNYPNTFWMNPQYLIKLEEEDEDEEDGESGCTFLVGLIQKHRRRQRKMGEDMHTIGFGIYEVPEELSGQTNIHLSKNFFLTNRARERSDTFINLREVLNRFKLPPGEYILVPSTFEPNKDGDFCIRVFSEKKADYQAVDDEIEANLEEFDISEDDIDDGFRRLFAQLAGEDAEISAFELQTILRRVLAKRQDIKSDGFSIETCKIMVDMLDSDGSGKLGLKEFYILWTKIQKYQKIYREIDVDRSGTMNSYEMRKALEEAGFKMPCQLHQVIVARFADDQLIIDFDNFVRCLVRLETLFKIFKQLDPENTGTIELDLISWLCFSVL
How it was run: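 Calpain assay in 25 mM Tris, pH 8.0, with 10 mM CaCl₂ and 5% DMSO. Suc-Leu-AMC hydrolysis was read as initial velocity (t = 30-60 s) after a 30 s delay, at room temperature. Five or more inhibitor concentrations (not above 2 × K_obs) were used at two fixed substrate levels. Ki came from Dixon plots (1/v vs I) averaged over triplicates.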

First: CC(C)CC(NC(=O)C(c1ccccc1)c1ccccc1)C(=O)NC(Cc1ccccc1)C(=O)C(=O)NCC(O)c1ccccc1 (stereo unspecified) [2-Diphenylacetylamino-4-methyl-pentanoic acid [1-benzyl-2-(2-hydroxy-2-phenyl-ethylcarbamoyl)-2-oxo-ethyl]-amide]
Second: CC(C)CC(NC(=O)C(c1ccccc1)c1ccccc1)C(=O)NC(Cc1ccccc1)C(=O)C(=O)NCc1ccccn1 (stereo unspecified) [2-Diphenylacetylamino-4-methyl-pentanoic acid {1-benzyl-2-oxo-2-[(pyridin-2-ylmethyl)-carbamoyl]-ethyl}-amide]
The Ki of the first is 2-fold higher: 730 nM for the first, 360 nM for the second. The second binds more tightly here.

`CC(C)CC(NC(=O)C(c1ccccc1)c1ccccc1)C(=O)NC(Cc1ccccc1)C(=O)C(=O)NCCCN1CCOCC1` (stereo unspecified) [2-Diphenylacetylamino-4-methyl-pentanoic acid [1-benzyl-2-(3-morpholin-4-yl-propylcarbamoyl)-2-oxo-ethyl]-amide] and `CCC(NC(=O)C(CC(C)C)NC(=O)C(c1ccccc1)c1ccccc1)C(=O)C(=O)NCCCN1CCOCC1` (stereo unspecified) [3-(2-Diphenylacetylamino-4-methyl-pentanoylamino)-2-oxo-pentanoic acid (3-morpholin-4-yl-propyl)-amide] are within 1.5-fold of each other in Ki: 74 nM for the first, 110 nM for the second.

Compared with `CCC(NC(=O)C(CC(C)C)NC(=O)C(c1ccccc1)c1ccccc1)C(=O)C(=O)NCc1ccccn1` (stereo unspecified) [3-(2-Diphenylacetylamino-4-methyl-pentanoylamino)-2-oxo-pentanoic acid (pyridin-2-ylmethyl)-amide], `CCNC(=O)C(=O)C(CC)NC(=O)C(CC(C)C)NC(=O)C(c1ccccc1)c1ccccc1` (stereo unspecified) [3-(2-Diphenylacetylamino-4-methyl-pentanoylamino)-2-oxo-pentanoic acid ethylamide] is 13-fold higher in Ki: 90 nM for the first, 1200 nM for the second. The first binds more tightly here.

Going from `CCNC(=O)C(=O)C(CC)NC(=O)C(CC(C)C)NC(=O)Cc1cccc2ccccc12` (stereo unspecified) [3-[4-Methyl-2-(2-naphthalen-1-yl-acetylamino)-pentanoylamino]-2-oxo-pentanoic acid ethylamide] to `CCNC(=O)C(=O)C(CC)NC(=O)C(CC(C)C)NC(=O)c1nccc2ccccc12` (stereo unspecified) [Isoquinoline-1-carboxylic acid [1-(1-ethylaminooxalyl-propylcarbamoyl)-3-methyl-butyl]-amide], the Ki falls from 250 nM to 110 nM (2.3-fold).

First: CCNC(=O)C(=O)C(CC)NC(=O)C(CC(C)C)NC(=O)CCc1ccccc1 (stereo unspecified) [3-[4-Methyl-2-(3-phenyl-propionylamino)-pentanoylamino]-2-oxo-pentanoic acid ethylamide]
Second: CCNC(=O)C(=O)C(CC)NC(=O)C(CC(C)C)NC(=O)c1ccco1 (stereo unspecified) [Furan-2-carboxylic acid [1-(1-ethylaminooxalyl-propylcarbamoyl)-3-methyl-butyl]-amide]
The Ki of the first is 4.5-fold lower: 130 nM for the first, 580 nM for the second.

Compared with `CC(C)CC(NC(=O)OCc1ccccc1)C(=O)NC(Cc1ccccc1)C(=O)C(=O)NCC(O)c1ccc(OCc2ccccc2)c(OCc2ccccc2)c1` (stereo unspecified) [(1-{1-Benzyl-2-[2-(3,4-bis-benzyloxy-phenyl)-2-hydroxy-ethylcarbamoyl]-2-oxo-ethylcarbamoyl}-3-methyl-butyl)-carbamic acid benzyl ester], `CCC(NC(=O)C(CC(C)C)NC(=O)OCc1ccccc1)C(=O)C(=O)NCC(O)c1ccc(OCc2ccccc2)c(OCc2ccccc2)c1` (stereo unspecified) [(1-{1-[2-(3,4-Bis-benzyloxy-phenyl)-2-hydroxy-ethylaminooxalyl]-propylcarbamoyl}-3-methyl-butyl)-carbamic acid benzyl ester] is 6.7-fold lower in Ki: 670 nM for the first, 100 nM for the second.

`CC(C)CC(NC(=O)OCc1ccccc1)C(=O)NC(Cc1ccccc1)C(=O)C(=O)NCC(O)c1ccc(OCc2ccccc2)cc1` (stereo unspecified) [(1-{1-Benzyl-2-[2-(4-benzyloxy-phenyl)-2-hydroxy-ethylcarbamoyl]-2-oxo-ethylcarbamoyl}-3-methyl-butyl)-carbamic acid benzyl ester] and `CC(C)CC(NC(=O)OCc1ccccc1)C(=O)NC(Cc1ccccc1)C(=O)C(=O)NCC(O)c1ccc(Oc2ccccc2)cc1` (stereo unspecified) [(1-{1-Benzyl-2-[2-hydroxy-2-(4-phenoxy-phenyl)-ethylcarbamoyl]-2-oxo-ethylcarbamoyl}-3-methyl-butyl)-carbamic acid benzyl ester] are within 1.5-fold of each other in Ki: 240 nM for the first, 170 nM for the second.

Compared with `CC(C)CC(NC(=O)OCc1ccccc1)C(=O)NC(Cc1ccccc1)C(=O)C(=O)NCC(O)c1cccc(Oc2ccccc2)c1` (stereo unspecified) [(1-{1-Benzyl-2-[2-hydroxy-2-(3-phenoxy-phenyl)-ethylcarbamoyl]-2-oxo-ethylcarbamoyl}-3-methyl-butyl)-carbamic acid benzyl ester], `CCC(NC(=O)C(CC(C)C)NC(=O)OCc1ccccc1)C(=O)C(=O)NCC(O)c1cccc(Oc2ccccc2)c1` (stereo unspecified) [(1-{1-[2-Hydroxy-2-(3-phenoxy-phenyl)-ethylaminooxalyl]-propylcarbamoyl}-3-methyl-butyl)-carbamic acid benzyl ester] is 1.7-fold higher in Ki: 340 nM for the first, 590 nM for the second.

First: CC(C)CC(NC(=O)OCc1ccccc1)C(=O)NC(Cc1ccccc1)C(=O)C(=O)NCC(O)c1cccc(C(F)(F)F)c1 (stereo unspecified) [(1-{1-Benzyl-2-[2-hydroxy-2-(3-trifluoromethyl-phenyl)-ethylcarbamoyl]-2-oxo-ethylcarbamoyl}-3-methyl-butyl)-carbamic acid benzyl ester]
Second: CCC(NC(=O)C(CC(C)C)NC(=O)OCc1ccccc1)C(=O)C(=O)NCC(O)c1cccc(C(F)(F)F)c1 (stereo unspecified) [(1-{1-[2-Hydroxy-2-(3-trifluoromethyl-phenyl)-ethylaminooxalyl]-propylcarbamoyl}-3-methyl-butyl)-carbamic acid benzyl ester]
The Ki of the first is 1.6-fold higher: 290 nM for the first, 180 nM for the second. The second binds more tightly here.

First: CC(C)CC(NC(=O)OCc1ccccc1)C(=O)NC(Cc1ccccc1)C(=O)C(=O)NCc1ccccn1 (stereo unspecified) [(1-{1-Benzyl-2-oxo-2-[(pyridin-2-ylmethyl)-carbamoyl]-ethylcarbamoyl}-3-methyl-butyl)-carbamic acid benzyl ester]
Second: CC(C)CC(NC(=O)OCc1ccccc1)C(=O)NC(Cc1ccccc1)C(=O)C(=O)NCc1ccc2ccccc2n1 (stereo unspecified) [(1-{1-Benzyl-2-oxo-2-[(quinolin-2-ylmethyl)-carbamoyl]-ethylcarbamoyl}-3-methyl-butyl)-carbamic acid benzyl ester]
The Ki of the first is 12-fold higher: 270 nM for the first, 23 nM for the second. The second binds more tightly here.

`CCC(NC(=O)C(CC(C)C)NC(=O)OCc1ccccc1)C(=O)C(=O)NCCc1c[nH]c2ccccc12` (stereo unspecified) [(1-{1-[2-(1H-Indol-3-yl)-ethylaminooxalyl]-propylcarbamoyl}-3-methyl-butyl)-carbamic acid benzyl ester] and `CCC(NC(=O)C(CC(C)C)NC(=O)OCc1ccccc1)C(=O)C(=O)NCCc1ccc(O)cc1` (stereo unspecified) [(1-{1-[2-(4-Hydroxy-phenyl)-ethylaminooxalyl]-propylcarbamoyl}-3-methyl-butyl)-carbamic acid benzyl ester] are within 1.5-fold of each other in Ki: 50 nM for the first, 60 nM for the second.

Compared with `CCC(NC(=O)C(CC(C)C)NC(=O)OCc1ccccc1)C(=O)C(=O)NCCc1cccc(OC)c1` (stereo unspecified) [(1-{1-[2-(3-Methoxy-phenyl)-ethylaminooxalyl]-propylcarbamoyl}-3-methyl-butyl)-carbamic acid benzyl ester], `CCC(NC(=O)C(CC(C)C)NC(=O)OCc1ccccc1)C(=O)C(=O)NCCc1ccc(OC)cc1` (stereo unspecified) [(1-{1-[2-(4-Methoxy-phenyl)-ethylaminooxalyl]-propylcarbamoyl}-3-methyl-butyl)-carbamic acid benzyl ester] is 1.9-fold lower in Ki: 86 nM for the first, 46 nM for the second. The second binds more tightly here.

Compared with `CCC(NC(=O)C(CC(C)C)NC(=O)OCc1ccccc1)C(=O)C(=O)NCC(O)c1ccc(OCc2ccccc2)cc1` (stereo unspecified) [(1-{1-[2-(4-Benzyloxy-phenyl)-2-hydroxy-ethylaminooxalyl]-propylcarbamoyl}-3-methyl-butyl)-carbamic acid benzyl ester], `CCC(NC(=O)C(CC(C)C)NC(=O)OCc1ccccc1)C(=O)C(=O)NCC(O)c1ccc(Oc2ccccc2)cc1` (stereo unspecified) [(1-{1-[2-Hydroxy-2-(4-phenoxy-phenyl)-ethylaminooxalyl]-propylcarbamoyl}-3-methyl-butyl)-carbamic acid benzyl ester] is 2.4-fold higher in Ki: 120 nM for the first, 290 nM for the second. The first binds more tightly here.

Compared with `CCC(NC(=O)C(CC(C)C)NC(=O)OCc1ccccc1)C(=O)C(=O)NCC(O)c1ccc(N(C)C)cc1` (stereo unspecified) [(1-{1-[2-(4-Dimethylamino-phenyl)-2-hydroxy-ethylaminooxalyl]-propylcarbamoyl}-3-methyl-butyl)-carbamic acid benzyl ester], `CCC(NC(=O)C(CC(C)C)NC(=O)OCc1ccccc1)C(=O)C(=O)NCCc1cccn1C` (stereo unspecified) [(3-Methyl-1-{1-[2-(1-methyl-1H-pyrrol-2-yl)-ethylaminooxalyl]-propylcarbamoyl}-butyl)-carbamic acid benzyl ester] is 5.4-fold lower in Ki: 410 nM for the first, 76 nM for the second. The second binds more tightly here.

Compared with `CCNC(=O)C(=O)C(CC)NC(=O)C(CC(C)C)NC(=O)N1CCOCC1` (stereo unspecified) [Morpholine-4-carboxylic acid [1-(1-ethylaminooxalyl-propylcarbamoyl)-3-methyl-butyl]-amide], `CCNC(=O)C(=O)C(CC)NC(=O)C(CC(C)C)NC(=O)c1cccnc1` (stereo unspecified) [N-[1-(1-Ethylaminooxalyl-propylcarbamoyl)-3-methyl-butyl]-nicotinamide] is 12-fold lower in Ki: 9900 nM for the first, 830 nM for the second. The second binds more tightly here.

In the case of `CCNC(=O)C(=O)C(CC)NC(=O)C(CC(C)C)NC(=O)c1cnccn1` (stereo unspecified) [Pyrazine-2-carboxylic acid [1-(1-ethylaminooxalyl-propylcarbamoyl)-3-methyl-butyl]-amide], the Ki is reported as 480 nM.
